# In ChEMBL document CHEMBL1128288, “7-Azetidinylquinolones as antibacterial agents. 3. Synthesis, properties and structure-activity relationships of the stereoisomers containing a 7-(3-amino-2-methyl-1-azetidinyl) moiety” (J Med Chem, 1995):
# How the values were obtained:
# [1] = tested on: Enterococcus faecalis; experiment: In vitro antibacterial activity measured as minimum inhibitory concentration was evaluated on Streptococcus faecalis ATCC 10541 (Sf).; type: functional
# How it was run: (§1)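 Serial 2-fold agar dilution in Mueller Hinton medium, run side by side with reference quinolones. Inoculum 10^5 cfu/mL; compound range 0.007–16 µg/mL.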
# [2] = tested on: Bacillus cereus; experiment: In vitro antibacterial activity measured as minimum inhibitory concentration was evaluated on Bacillus cereus ATCC 11778 (Bc).; type: functional; how it was run: as §1
# [3] = tested on: Staphylococcus epidermidis; experiment: In vitro antibacterial activity measured as minimum inhibitory concentration was evaluated on Staphylococcus epidermidis ATCC 155-1 (Se).; type: functional; how it was run: as §1
# [4] = tested on: Enterobacter cloacae; experiment: In vitro antibacterial activity measured as minimum inhibitory concentration, was evaluated on Enterobacter cloacae ATCC 23355 (Ecl).; type: functional
# [5] = tested on: Bacillus subtilis; experiment: In vitro antibacterial activity measured as minimum inhibitory concentration was evaluated on Bacillus subtilis ATCC 6633(Bs).; type: functional; how it was run: as §1
# [6] = tested on: Pseudomonas aeruginosa; experiment: In vitro antibacterial activity measured as minimum inhibitory concentration was evaluated on Pseudomonas aeruginosa ATCC 10145 (Pa).; type: functional; how it was run: as §1
# [7] = mouse, in vivo, po, 50 mg/kg
# [8] = tested on: Staphylococcus aureus; experiment: In vitro antibacterial activity measured as minimum inhibitory concentration was evaluated on Staphylococcus aureus ATCC 25178 (Sa).; type: functional; how it was run: as §1
# [9] = tested on: Morganella morganii; experiment: In vitro antibacterial activity measured as minimum inhibitory concentration was evaluated on morganella morganii ATCC 8019 (Mm).; type: functional; how it was run: as §1
# [10] = tested on: Klebsiella pneumoniae; experiment: In vitro antibacterial activity measured as minimum inhibitory concentration was evaluated on klebsiella pneumoniae ATCC 10031 (Kp).; type: functional
# How it was run: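 Serial 2-fold agar dilution in Mueller Hinton medium, run side by side with reference quinolones.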
# [11] = tested on: Proteus vulgaris; experiment: In vitro antibacterial activity measured as minimum inhibitory concentration was evaluated on proteus vulgaris ATCC 8427 (Pv).; type: functional; how it was run: as §1
# [12] = tested on: Escherichia coli; experiment: In vitro antibacterial activity measured as minimum inhibitory concentration, was evaluated on Escherichia coli ATCC 23559(Ec).; type: functional; how it was run: as §1
# [13] = tested on: Escherichia coli; experiment: In vivo efficacy as ED50 against Escherichia coli HM-42 by oral administration in mice.; type: functional
# How it was run: (§2)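 Mice, 4 groups of 10, infected intraperitoneally with slightly more than the LD100 of the organism. A single oral dose was given immediately after infection, with four doses (one per group) chosen from in vitro activity. Survival was scored after one week. ED50 (total dose, mg/kg, protecting 50%) was interpolated among group survival rates.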
# [14] = tested on: Staphylococcus aureus; experiment: In vivo efficacy as ED50 against Staphylococcus aureus HS-93 by oral administration in mice.; type: functional; how it was run: as §2
# [15] = tested on: Pseudomonas aeruginosa; experiment: In vivo efficacy as ED50 against Pseudomonas aeruginosa HS-116 by oral administration in mice.; type: functional; how it was run: as §2
# [16] = Enterococcus faecalis, ATCC 10541, read-out: MIC
# [17] = Bacillus cereus, ATCC 11778, read-out: MIC
# [18] = Staphylococcus epidermidis, ATCC 155-1, read-out: MIC
# [19] = Enterobacter cloacae, ATCC 23355, read-out: MIC
# [20] = Bacillus subtilis, ATCC 6633, read-out: MIC
# [21] = Pseudomonas aeruginosa, ATCC 10145, read-out: MIC
# [22] = Staphylococcus aureus, ATCC 25178, read-out: MIC
# [23] = Morganella morganii, ATCC 8019, read-out: MIC
# [24] = Klebsiella pneumoniae, ATCC 10031, read-out: MIC
# [25] = Proteus vulgaris, ATCC 8427, read-out: MIC
# [26] = Escherichia coli, ATCC 23559, read-out: MIC
# [27] = Escherichia coli, po, read-out: ED50
# [28] = Staphylococcus aureus, po, read-out: ED50
# [29] = Pseudomonas aeruginosa, po, read-out: ED50
"MIC [1, 16] [µg/mL]","MIC [2, 17] [µg/mL]","MIC [3, 18] [µg/mL]","MIC [4, 19] [µg/mL]","MIC [5, 20] [µg/mL]","MIC [6, 21] [µg/mL]",AUC [7] [ng·h/mL],"MIC [8, 22] [µg/mL]","MIC [9, 23] [µg/mL]","MIC [10, 24] [µg/mL]","MIC [11, 25] [µg/mL]","MIC [12, 26] [µg/mL]",SMILES,"ED50 [13, 27] [mg/kg]","ED50 [14, 28] [mg/kg]","ED50 [15, 29] [mg/kg]",other results
4,0.5,0.25,1,0.25,8,35900,0.25,1,0.25,2,0.5,C[C@@H]1[C@@H](N)CN1c1cc2c(cc1F)c(=O)c(C(=O)O)cn2-c1ccc(F)cc1F,10,16.1,90,–
1,0.12,0.12,0.06,0.06,0.5,–,0.12,0.25,0.06,0.5,0.06,C[C@@H]1[C@@H](N)CN1c1c(F)cc2c(=O)c(C(=O)O)cn(-c3ccc(F)cc3F)c2c1F,3,11.2,98,–
2,1,1,0.25,0.25,4,2200,1,0.5,0.25,1,0.25,C[C@@H]1[C@@H](N)CN1c1cc2c(cc1F)c(=O)c(C(=O)O)cn2C1CC1,–,–,–,–
1,0.12,0.12,0.06,0.06,1,–,0.12,0.12,0.06,0.5,0.06,CC1C(N)CN1c1c(F)cc2c(=O)c(C(=O)O)cn(-c3ccc(F)cc3F)c2c1F (stereo not given),2.3,10,61,–
0.5,0.06,0.12,0.06,0.015,0.5,38200,0.06,–,0.015,0.5,0.06,"C[C@H]1[C@H](N)CN1c1nc2c(cc1F)c(=O)c(C(=O)O)cn2-c1ccc(F)cc1F (single isomer, unassigned)",4.2,6.6,156,–
0.12,0.015,0.06,0.015,0.015,0.12,4000,0.06,0.015,0.015,–,0.015,"C[C@H]1[C@H](N)CN1c1cc2c(cc1F)c(=O)c(C(=O)O)cn2C1CC1 (single isomer, unassigned)",2.9,17,100,–
1,0.12,0.12,0.06,0.06,1,–,0.12,0.12,–,–,0.06,C[C@@H]1[C@H](N)CN1c1c(F)cc2c(=O)c(C(=O)O)cn(C3CC3)c2c1F (stereo in doubt; 23),6.2,–,123,ED50 [14]: 18.6 mg/kg; MIC [10]: 0.12 µg/mL; MIC [11]: 0.25 µg/mL

# Further lines, the compound ahead of its results:
SMILES,"MIC [1, 16] [µg/mL]","MIC [2, 17] [µg/mL]","MIC [3, 18] [µg/mL]","MIC [4, 19] [µg/mL]","MIC [5, 20] [µg/mL]","MIC [6, 21] [µg/mL]",AUC [7] [ng·h/mL],"MIC [8, 22] [µg/mL]","MIC [9, 23] [µg/mL]","MIC [10, 24] [µg/mL]","MIC [11, 25] [µg/mL]","MIC [12, 26] [µg/mL]","ED50 [13, 27] [mg/kg]","ED50 [14, 28] [mg/kg]","ED50 [15, 29] [mg/kg]",other results
CCn1cc(C(=O)O)c(=O)c2c(N)c(F)c(N3C[C@H](N)[C@H]3C)c(F)c21,0.25,0.25,0.25,0.06,0.06,0.5,12500,0.12,0.06,0.25,0.25,0.25,–,–,–,–
C[C@H]1COc2c(N3CC(C)(N)C3)c(F)cc3c(=O)c(C(=O)O)cn1c23,0.5,0.25,0.12,0.015,0.015,0.5,8500,0.25,0.015,0.015,0.25,0.015,6.7,19.1,121,–
C[C@@H]1[C@@H](N)CN1c1nc2c(cc1F)c(=O)c(C(=O)O)cn2C1CC1,2,0.25,0.25,0.12,0.06,2,22300,0.5,0.25,0.06,0.5,0.12,–,–,–,–
C[C@@H]1[C@@H](N)CN1c1c(F)c(N)c2c(=O)c(C(=O)O)cn(C3CC3)c2c1F,0.12,0.015,0.015,0.015,0.015,0.12,11400,0.015,0.015,0.015,0.06,0.015,4.1,11.4,96,–
C[C@@H]1[C@@H](N)CN1c1c(F)cc2c(=O)c(C(=O)O)cn3c2c1OC[C@@H]3C,1,0.5,0.25,0.25,0.12,4,–,0.25,0.12,0.06,0.5,0.25,50,46.1,53,–
"C[C@H]1[C@H](N)CN1c1c(F)cc2c(=O)c(C(=O)O)cn(C3CC3)c2c1Cl (single isomer, unassigned)",0.015,0.015,0.015,0.015,0.015,–,5200,0.015,0.015,0.015,0.015,0.015,2.1,3.6,36,–
"C[C@H]1[C@H](N)CN1c1c(F)cc2c(=O)c(C(=O)O)cn(C3CC3)c2c1F (single isomer, unassigned)",–,–,0.015,0.015,0.015,–,21800,0.015,0.015,0.015,–,0.015,1,3.5,18,–
C[C@@H]1[C@@H](N)CN1c1c(F)cc2c(=O)c(C(=O)O)cn(C3CC3)c2c1F (stereo in doubt; 22),–,–,–,–,–,–,–,–,–,–,–,–,–,–,–,MIC [1]: 0.25 µg/mL; ED50 [13]: 2 mg/kg; ED50 [14]: 9 mg/kg; MIC [2]: 0.06 µg/mL; MIC [3]: 0.06 µg/mL; MIC [4]: 0.03 µg/mL; MIC [5]: 0.03 µg/mL; MIC [6]: 0.25 µg/mL; MIC [8]: 0.06 µg/mL; MIC [9]: 0.03 µg/mL; MIC [10]: 0.03 µg/mL; ED50 [15]: 22 mg/kg; MIC [11]: 0.06 µg/mL; MIC [12]: 0.015 µg/mL
C[C@@H]1[C@H](N)CN1c1c(F)cc2c(=O)c(C(=O)O)cn(C3CC3)c2c1F (stereo in doubt; 23c),–,–,–,–,–,–,–,–,–,–,–,–,–,–,–,MIC [1]: 0.5 µg/mL; ED50 [13]: 6.1 mg/kg; ED50 [14]: 5.4 mg/kg; MIC [2]: 0.06 µg/mL; MIC [3]: 0.12 µg/mL; MIC [4]: 0.03 µg/mL; MIC [5]: 0.03 µg/mL; MIC [6]: 0.5 µg/mL; MIC [8]: 0.06 µg/mL; MIC [9]: 0.06 µg/mL; MIC [10]: 0.03 µg/mL; ED50 [15]: 117 mg/kg; MIC [11]: 0.12 µg/mL; MIC [12]: 0.03 µg/mL
O=C(O)c1cn(C2CC2)c2cc(N3CCNCC3)c(F)cc2c1=O [CIPROFLOXACIN],–,–,–,–,–,–,2300,–,–,–,–,–,3,–,70,–
C[C@H]1COc2c(N3CCN(C)CC3)c(F)cc3c(=O)c(C(=O)O)cn1c23.C[C@H]1COc2c(N3CCN(C)CC3)c(F)cc3c(=O)c(C(=O)O)cn1c23.O [LEVOFLOXACIN],0.25,0.25,0.12,0.03,0.03,0.5,10200,0.25,0.03,0.03,0.5,–,5,14,109,–
